Shown are actives, neighbours in structure and some others; about 1.9% of the full set was active somewhere.
PLCg1 inh – PLC-gamma1 (human) inhibition, primary screen | P19174 | inhibition, % at 12.2 µM | purified PLC-gamma1, fluorogenic substrate, fluorescence | 370,000 compounds, 0.84% hits
DAGLB inh – blocks human DAGLB lipase activity; 340,000 compounds, 0.059% hits; HEK293T DAGLB membrane lysate, EnzChek fluorogenic substrate; inhibition, % at 5.17 µM; AID 504411; in the data active = inhibition above about 34%;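 note: 0% = enzyme with vehicle and 100% = wells lacking enzyme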
sPLA2-III inh – Blocks human group III sPLA2 activity; inhibition, % at 12.2 µM; Q9NZ20; QFRET BODIPY PC-A2 liposome hydrolysis, fluorescence; 370,000 compounds, 0.56% hits;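 active = inhibition above mean plus 3 SD of compounds lying within the high and low control bounds, cut at about 19% in these data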;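 note: 0% = median of test compound wells and 100% = no enzyme DMSO wells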
Tb MetRS inh – blocks T. brucei methionyl-tRNA synthetase activity; purified T. brucei MetRS, ATP depletion, Kinase-Glo luminescence; inhibition, % at 11.9 µM; 360,000 compounds, 0.4% hits; AID 624268;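 active = inhibition above a per-plate cutoff of the control wells' mean inhibition plus 3 SD, cut at about 5.5% in these data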;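 note: 0% = DMSO wells median and 100% = median of wells with control inhibitor compound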
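Material – parasite MetRS enzyme · Medium – HEPES-MgCl2-KCl buffer plus DTT, spermine, BSA, pyrophosphatase · Reagent – ATP, methionine and E. coli bulk tRNA substrates · Times – 15 min enzyme-compound preincubation, 2 h reaction, 10 min detection, 25 °C · Measured by – luminescence of leftover ATP · Evaluation – percent inhibition relative to median high and low control wells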
PLC-beta3 inh – inhibitors of human phospholipase C beta3 | 370,000 compounds, 0.18% hits | Purified PLC-beta3, fluorogenic substrate, fluorescence | inhibition, % at 12.2 µM | Q01970; in the data active = inhibition above about 11%;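 note: 0% = median of compound wells on plate and 100% = full blocker control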
Target sequence (Q01970 whole entry, looked up): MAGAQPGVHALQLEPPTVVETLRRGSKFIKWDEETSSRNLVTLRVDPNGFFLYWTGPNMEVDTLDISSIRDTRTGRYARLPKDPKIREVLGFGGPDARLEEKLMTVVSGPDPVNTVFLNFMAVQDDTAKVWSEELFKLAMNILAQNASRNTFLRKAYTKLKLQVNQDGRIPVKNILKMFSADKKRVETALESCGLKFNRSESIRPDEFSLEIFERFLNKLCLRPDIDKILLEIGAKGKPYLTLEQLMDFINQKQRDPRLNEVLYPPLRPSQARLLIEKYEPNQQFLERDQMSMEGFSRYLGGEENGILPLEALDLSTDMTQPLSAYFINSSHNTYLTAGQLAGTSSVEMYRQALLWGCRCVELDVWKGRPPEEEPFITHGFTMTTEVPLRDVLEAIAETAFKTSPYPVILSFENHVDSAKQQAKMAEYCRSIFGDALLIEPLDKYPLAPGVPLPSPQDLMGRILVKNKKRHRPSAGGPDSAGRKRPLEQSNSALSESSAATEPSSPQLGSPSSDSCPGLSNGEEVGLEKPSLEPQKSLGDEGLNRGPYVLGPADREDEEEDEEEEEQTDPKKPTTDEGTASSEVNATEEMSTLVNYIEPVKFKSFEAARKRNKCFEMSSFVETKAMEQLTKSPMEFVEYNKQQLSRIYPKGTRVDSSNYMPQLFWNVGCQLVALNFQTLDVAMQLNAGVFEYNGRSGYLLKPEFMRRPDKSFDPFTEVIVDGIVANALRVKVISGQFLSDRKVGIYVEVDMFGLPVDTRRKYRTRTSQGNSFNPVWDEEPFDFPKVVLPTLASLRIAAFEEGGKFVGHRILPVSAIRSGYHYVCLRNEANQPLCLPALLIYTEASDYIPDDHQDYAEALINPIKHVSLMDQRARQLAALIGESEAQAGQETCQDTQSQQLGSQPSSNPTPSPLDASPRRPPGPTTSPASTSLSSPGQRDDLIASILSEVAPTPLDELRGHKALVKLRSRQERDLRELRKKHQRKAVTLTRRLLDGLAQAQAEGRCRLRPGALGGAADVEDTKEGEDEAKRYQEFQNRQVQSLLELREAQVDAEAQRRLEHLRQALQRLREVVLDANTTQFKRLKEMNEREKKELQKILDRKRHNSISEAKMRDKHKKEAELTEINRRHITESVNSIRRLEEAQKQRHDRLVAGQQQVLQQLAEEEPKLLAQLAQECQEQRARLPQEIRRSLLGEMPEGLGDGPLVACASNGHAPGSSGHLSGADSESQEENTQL
DAGLB inh conf – DAGLB (human) inhibition, confirmation screen; shares compounds with DAGLB inh; HEK293T DAGLB membrane lysate, EnzChek fluorogenic substrate; inhibition, % at 5.17 µM; 190 compounds, 73% hits; AID 504445;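 active = mean inhibition over triplicate wells above a set limit taken from the primary lipase screen, cut at about 34% in these data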;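 note: 0% = DAGLB with DMSO and 100% = wells lacking DAGLB enzyme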
Tb MetRS conf – confirmation of Trypanosoma brucei MetRS inhibitors | inhibition, % at 11.9 µM | T. brucei MetRS enzyme, luminescence (ATP depletion) | shares compounds with Tb MetRS inh | AID 624412 | 1,400 compounds, 93% hits; in the data active = inhibition above about 7%
Jurkat cytotox – Jurkat T cell cytotoxicity for MetRS hits. shares compounds with Tb MetRS inh. Jurkat cells viability, ATP luminescence. inhibition, % at 8.3 µM. 1,400 compounds, 12% hits; in the data active = inhibition above about 15%;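 note: 0% = vehicle and 100% = reference inhibitor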
TbMetRS FP orth – inhibits T. brucei methionyl tRNA synthetase in orthogonal FP test; 1,400 compounds, 44% hits; purified T. brucei MetRS, fluorescence polarization; inhibition, % at 11.9 µM; shares compounds with Tb MetRS inh; AID 651607; in the data active = inhibition above about 17%;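 note: 0% = vehicle wells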
PLCgamma1 ctr – PLC-gamma1 inhibition, counter-screen for PLC-beta3 hits; shares compounds with PLCg1 inh; purified PLC-gamma1, fluorogenic substrate, fluorescence; inhibition, % at 12.3 µM; 3,300 compounds, 3.1% hits; AID 743258
PLCbeta3 conf – human PLC-beta3 inhibition, confirmation. inhibition, % at 12.3 µM. purified PLC-beta3, fluorogenic substrate fluorescence. 3,300 compounds, 1% hits. AID 743261. shares compounds with PLCg1 inh; in the data active = inhibition above about 11%
sPLA2 confirm – human GIII-sPLA2 inhibition, confirmation. shares compounds with sPLA2-III inh. recombinant hGIII-sPLA2, BODIPY PC-A2 QFRET fluorescence. 2,000 compounds, 34% hits. inhibition, % at 12.2 µM;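 active = mean inhibition across triplicates above the hit cutoff set in the earlier primary screen, cut at about 19% in these data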;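 note: 0% = enzyme with DMSO and 100% = DMSO wells lacking enzyme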
BODIPY interf – counter-screen for HGIII-sPLA2 inhibitors: 535nm fluorescence interference; inhibition, % at 12.2 µM; BODIPY FL product fluorescence interference, QFRET; shares compounds with sPLA2-III inh; 2,000 compounds, 8.5% hits;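 active = average inhibition above the solvent-only control mean plus 3 SD, cut at about 6% in these data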;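 note: 0% = DMSO with substrate plus product and 100% = DMSO with substrate alone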
535nm interf DR – interferes with 535nm fluorescence in dose response counter-screen. 240 tested, under 10 active. AID 743455. shares compounds with sPLA2-III inh. BODIPY FL product fluorescence interference, cell-free. IC50, µM;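 active = IC50 at or below 10 µM; inactive = IC50 above 10 µM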
* = called active by the depositor; x = not tested or not shown. Cut-off read from the data, not from the text of the source, unless noted: active = inhibition above about 9.5%; inactive = the rest.

SMILES | PLCg1 inh | DAGLB inh | sPLA2-III inh | Tb MetRS inh | PLC-beta3 inh | DAGLB inh conf | others
Cc1ccc2c(CN3CCCCC3)cc(=O)oc2c1C | -7.7 | -3.0 | 4.0 | -0.4 | -8.8 | x
O=C(O)c1ccccc1NS(=O)(=O)c1ccc(N/N=C/c2cccc(O)c2O)c([N+](=O)[O-])c1 | 9.6* | 42.2* | -49.4 | -0.4 | 1.4 | 53.2* | PLCgamma1 ctr=3.9;PLCbeta3 conf=0.6
Oc1cccc(Nc2c3ccccc3nc3ccccc23)c1 | -208.4 | 7.9 | 2.1 | 0.6 | -262.0 | x
CC(=O)C1=C(C)N(Cc2ccc(Br)cc2)C(=S)NC1c1ccc(F)cc1 (stereo not given) | 4.1 | x | 6.4 | x | -6.4 | x
COC(=O)[C@]12C[C@H](CC(=O)N3CCCCC3)C(=O)N(CCC3=CCCCC3)C1=C[C@H](COCc1ccccc1)O[C@@H]2C | 1.6 | x | -11.5 | x | 3.6 | x
Cc1coc2c1C(=O)C(=O)c1c-2ccc2c1CCCC2(C)C | -14.7 | 52.6* | 0.1 | -1.5 | -22.5 | 57.5*
O=C(CCn1nnc(-c2cccs2)n1)N1CCCCC1 | 1.5 | x | -1.0 | x | 1.5 | x
Cc1ccccc1C(=O)NNC(=O)C(=O)N1CCCCC1 | 10.3* | -2.7 | 0.2 | -0.8 | 2.8 | x | PLCgamma1 ctr=-5.8;PLCbeta3 conf=-3.2
O=C(O)c1cc(S(=O)(=O)Nc2cc(Cl)ccc2Oc2ccccc2)ccc1O | -1.9 | 39.1* | -34.7 | -0.1 | -7.3 | 37.6*
O=[N+]([O-])c1ccc(COc2ccccc2CO)cc1 | 5.2 | x | -3.2 | x | 0.8 | x
O=C(NCn1cnccc1=O)c1ccccc1 | 1.2 | -1.0 | 6.5 | -0.8 | 0.4 | x
Cc1ccc(C(NC(=O)c2ccccc2)C(Cl)Cl)cc1 (stereo not given) | 7.2 | -3.0 | -2.5 | -0.5 | 10.7* | x | PLCgamma1 ctr=-3.1;PLCbeta3 conf=-1.4
O=[N+]([O-])c1cc(Cl)cc(/C=N/NC(=S)Nc2ccc(S(=O)(=O)N3CCOCC3)cc2)c1O | -19.6 | 60.8* | 68.6* | 0.7 | -32.2 | 72.8* | sPLA2 confirm=70.4*;BODIPY interf=19.1*
O=C(c1cc(O)c(O)c([N+](=O)[O-])c1)c1ccccc1F | 10.0* | 37.7* | 28.6* | -0.9 | 3.2 | 23.2 | PLCgamma1 ctr=-3.4;PLCbeta3 conf=-1.0;sPLA2 confirm=15.1;BODIPY interf=2.9
O=C(CSc1nnc(-c2ccccc2Br)o1)Nc1nncs1 | 4.4 | 0.0 | -0.9 | -0.1 | 10.9* | x | PLCgamma1 ctr=0.6;PLCbeta3 conf=-0.7
Oc1ccccc1N=Nc1nc(-c2ccccc2)c(-c2ccccc2)[nH]1 | 7.3 | 38.2* | 27.7* | -0.1 | 2.4 | 52.5* | sPLA2 confirm=13.5;BODIPY interf=15.6*
C[C@H](O)[C@@H]1C(=O)N2CCc3c([nH]c4ccccc34)[C@@H]2C[C@@H]1N(C)Cc1ccc2c(c1)OCO2 | -211.3 | 1.4 | 4.0 | 88.8* | -317.2 | x | Tb MetRS conf=102.2*;Jurkat cytotox=0.5;TbMetRS FP orth=83.2*
O=C(O)c1ccccc1NS(=O)(=O)c1ccc(NNC(=S)Nc2ccc(OC(F)F)cc2)c([N+](=O)[O-])c1 | 14.2* | 52.0* | -28.5 | -0.1 | 3.6 | 66.8* | PLCgamma1 ctr=16.9*;PLCbeta3 conf=-15.2
O=C(NNC(=S)NC1CCCCC1)c1cccs1 | -2.0 | 0.0 | 11.5 | -1.0 | -0.8 | x
O=[N+]([O-])c1ccc(COc2cccc(CO)c2)cc1 | -0.1 | x | -1.3 | x | 0.1 | x
C=Cc1ccc(C(=O)N2CCC(n3nnc4ncccc43)CC2)cc1 | 1.4 | x | -2.4 | x | 2.4 | x
CCCN1C(=O)/C(=C2/C=Cc3ccccc3N2CC)SC1=S | 9.0 | 53.6* | 21.2* | -0.6 | 0.3 | 73.1* | sPLA2 confirm=50.7*;BODIPY interf=13.3*
CCOc1ccc(-n2c(SCC(=O)NN=Cc3ccc(C(=O)O)cc3)nnc2-c2cccnc2)cc1 | 0.2 | x | -2.5 | x | 4.5 | x
O=C(Nc1nc2c(Cl)cccc2s1)c1ccc(Br)o1 | -36.8 | -5.7 | -11.0 | 6.8* | -56.2 | x | Tb MetRS conf=4.4;Jurkat cytotox=-4.9;TbMetRS FP orth=3.8
Cc1ccc(NC(=S)NNC(=O)C2CC2c2ccc(C)cc2)cc1 (stereo not given) | -1.1 | -1.4 | 14.7 | 3.9 | -1.7 | x
CCN(CC)c1ccc(N=Nc2nn(C)c(C)c2[N+](=O)[O-])cc1 | 8.7 | 44.0* | 22.7* | -0.2 | 3.8 | 45.9* | sPLA2 confirm=39.3*;BODIPY interf=4.1;535nm interf DR=>122
CC[C@@H](CCC(=O)N(c1ccccc1)c1ccccc1)c1ccc(C)cc1 | -0.3 | x | 0.7 | x | 0.9 | x
CN(CC(=O)Nc1ccc(Cl)cc1)C(=O)CN1C(=O)C2CCCCC2C1=O (stereo not given) | 0.7 | -0.8 | -1.6 | -0.2 | 1.6 | x
Cc1cccc(NC(=O)c2nc[nH]c2C(=O)N(C)CCO)c1 | -2.8 | x | 1.0 | x | -6.6 | x
CC1(C)CCCN(C(=O)c2ccc3c(c2NCCO)C(=O)c2ccccc2C3=O)C1 | 5.7 | 40.5* | 26.5* | -0.5 | 2.8 | 44.5* | sPLA2 confirm=35.5*;BODIPY interf=-14.1;535nm interf DR=>122
